In ChEMBL document CHEMBL1127386, “Nitrogen-in-the-ring pyranoses and furanoses: structural basis of inhibition of mammalian glycosidases” (J Med Chem, 1994):

How the values were obtained:
[1] = target: T1, Beta-galactosidase (Bos taurus, UniProt Q58D55); assay: Concentration that causes 50% inhibition of mammalian cytosolic beta-galactosidase was determined in bovine liver; NI is less than 50 % inhibition at 1000 uM
T1 sequence (Q58D55 whole entry): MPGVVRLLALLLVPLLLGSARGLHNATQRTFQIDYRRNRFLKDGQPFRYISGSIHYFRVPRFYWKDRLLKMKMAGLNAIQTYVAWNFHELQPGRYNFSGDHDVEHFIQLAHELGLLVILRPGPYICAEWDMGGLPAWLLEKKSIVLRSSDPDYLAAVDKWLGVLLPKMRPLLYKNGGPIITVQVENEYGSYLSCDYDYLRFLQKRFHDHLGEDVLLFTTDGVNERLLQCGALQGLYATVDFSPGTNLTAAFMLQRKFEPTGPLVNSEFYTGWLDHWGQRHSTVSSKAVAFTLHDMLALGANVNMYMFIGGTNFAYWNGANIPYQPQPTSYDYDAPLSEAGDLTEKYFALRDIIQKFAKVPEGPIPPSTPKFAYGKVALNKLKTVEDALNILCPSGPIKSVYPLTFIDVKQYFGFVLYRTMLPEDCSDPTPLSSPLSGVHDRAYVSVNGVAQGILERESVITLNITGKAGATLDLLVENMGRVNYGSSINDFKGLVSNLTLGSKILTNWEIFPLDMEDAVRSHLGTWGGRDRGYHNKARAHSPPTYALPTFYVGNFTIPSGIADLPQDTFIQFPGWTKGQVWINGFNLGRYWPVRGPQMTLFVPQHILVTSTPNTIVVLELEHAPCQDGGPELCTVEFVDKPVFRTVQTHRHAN

[2] = target: T2, Trehalase (Rattus norvegicus, UniProt O70282); assay: Concentration that causes 50% inhibition of mammalian trehalase was determined in rat intestine; NI is less than 50 % inhibition at 1000 uM
T2 sequence (O70282 whole entry): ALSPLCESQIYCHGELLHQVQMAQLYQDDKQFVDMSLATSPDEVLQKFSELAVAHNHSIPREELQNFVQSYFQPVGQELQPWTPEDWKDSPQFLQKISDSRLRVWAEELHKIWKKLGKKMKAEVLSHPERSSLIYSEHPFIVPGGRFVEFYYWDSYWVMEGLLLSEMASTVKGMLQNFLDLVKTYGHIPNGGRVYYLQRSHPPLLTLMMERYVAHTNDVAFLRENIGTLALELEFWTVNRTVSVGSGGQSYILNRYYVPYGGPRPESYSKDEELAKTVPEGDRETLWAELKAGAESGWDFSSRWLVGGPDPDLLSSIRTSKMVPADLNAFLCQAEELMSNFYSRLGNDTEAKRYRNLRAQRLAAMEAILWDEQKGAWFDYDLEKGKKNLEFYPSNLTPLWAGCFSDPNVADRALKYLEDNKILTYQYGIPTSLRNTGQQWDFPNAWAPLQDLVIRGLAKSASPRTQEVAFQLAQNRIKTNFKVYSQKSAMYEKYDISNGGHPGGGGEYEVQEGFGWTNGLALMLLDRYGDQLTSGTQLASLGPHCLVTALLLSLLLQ

[3] = Concentration that causes 50% inhibition of mammalian alpha-glucosidase (endoplasmic reticulum glucosidase II) was determined in rat liver; assay type: tissue-based
[4] = target: T1, Beta-galactosidase; assay: Concentration that causes 50% inhibition of mammalian lysosomal beta-galactosidase was determined in bovine liver; NI is less than 50 % inhibition at 1000 uM
[5] = target: T3, Beta-galactosidase (Rattus norvegicus, UniProt D3ZUM4); assay: Concentration that causes 50% inhibition of mammalian epididymal beta-galactosidase was determined in rat epididymis; NI is less than 50 % inhibition at 1000 uM; assay type: tissue-based
T3 sequence (D3ZUM4 whole entry): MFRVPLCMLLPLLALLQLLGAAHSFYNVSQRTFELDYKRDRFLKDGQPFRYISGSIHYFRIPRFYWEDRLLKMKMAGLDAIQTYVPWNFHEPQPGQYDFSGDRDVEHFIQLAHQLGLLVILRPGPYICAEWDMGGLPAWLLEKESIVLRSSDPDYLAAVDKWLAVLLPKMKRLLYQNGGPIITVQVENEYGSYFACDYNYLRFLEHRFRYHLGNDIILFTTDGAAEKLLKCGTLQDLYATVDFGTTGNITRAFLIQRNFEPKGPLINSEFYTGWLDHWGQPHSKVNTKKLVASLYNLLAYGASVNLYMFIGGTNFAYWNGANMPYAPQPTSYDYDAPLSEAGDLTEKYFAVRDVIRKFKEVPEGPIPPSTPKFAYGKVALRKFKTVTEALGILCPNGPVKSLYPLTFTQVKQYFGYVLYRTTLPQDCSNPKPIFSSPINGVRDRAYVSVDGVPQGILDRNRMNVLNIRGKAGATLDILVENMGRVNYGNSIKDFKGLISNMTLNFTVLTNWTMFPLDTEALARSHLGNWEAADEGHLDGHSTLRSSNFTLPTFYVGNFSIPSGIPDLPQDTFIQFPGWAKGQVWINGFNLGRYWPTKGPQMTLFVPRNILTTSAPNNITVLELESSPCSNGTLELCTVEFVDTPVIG

[6] = target: T3, Beta-galactosidase; assay: Concentration that causes 50% inhibition of mammalian lysosomal beta-galactosidase was determined in rat liver; NI is less than 50 % inhibition at 1000 uM
[7] = target: Lysosomal alpha-glucosidase (Rattus norvegicus, UniProt Q6P7A9); assay: Concentration that causes 50% inhibition of mammalian alpha-glucosidase (lysosomal) was determined in rat liver; NI is less than 50 % inhibition at 1000 uM
[8] = target: T4, Alpha-glucosidase (Bos taurus, UniProt Q9MYM4); assay: Inhibition of mammalian alpha-glucosidase (lysosomal) was determined in bovine liver; assay type: tissue-based
[9] = target: T3, Beta-galactosidase; assay: Concentration that causes 50% inhibition of mammalian lactase beta-galactosidase was determined in rat intestine; NI is less than 50 % inhibition at 1000 uM
[10] = Concentration that causes 50% inhibition of mammalian alpha-glucosidase (endoplasmic reticulum glucosidase II) was determined in rat liver; NI is less than 50 % inhibition at 1000 uM
[11] = target: T3, Beta-galactosidase; assay: Concentration that causes 50% inhibition of mammalian epididymal beta-galactosidase was determined in rat epididymis NI is less than 50 % inhibition at 1000 uM; assay type: tissue-based
[12] = target: T4, Alpha-glucosidase; assay: Inhibition of mammalian alpha-glucosidase (lysosomal) was determined in bovine liver; NI is less than 50 % inhibition at 1000 uM
[13] = target: T2, Trehalase; assay: Concentration that causes 50% inhibition of mammalian trehalase was determined in rat intestine; NI is less than 50 % inhibition at 1000 micro M
[14] = Concentration that causes 50% inhibition of mammalian alpha-glucosidase (endoplasmic reticulum glucosidase II) was determined in rat liver NI is less than 50 % inhibition at 1000 uM; assay type: tissue-based
[15] = target: Lactase/phlorizin hydrolase (Rattus norvegicus, UniProt Q02401); assay: Tested for competitive inhibition of rat intestinal lactase
Outline: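 Brush border membranes from rat small intestine, assayed at pH 5.8 with lactose as substrate. Released D-glucose was measured colorimetrically by the D-glucose oxidase–peroxidase method. Ki and inhibition mode were determined.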

[16] = target: T3, Beta-galactosidase; assay: Concentration that causes 50% inhibition of mammalian beta-galactosidase was determined in rat epididymis; NI is less than 50 % inhibition at 1000 uM; assay type: tissue-based
[17] = target: T3, Beta-galactosidase; assay: Concentration that causes 50% inhibition of mammalian beta-galactosidase was determined in rat intestine; NI is less than 50 % inhibition at 1000 uM
[18] = target: T1, Beta-galactosidase; assay: Concentration that causes 50% inhibition of mammalian lysosomal beta-galactosidase was determined in bovine liver NI is less than 50 % inhibition at 1000 uM; assay type: tissue-based
[19] = target: T2, Trehalase; assay: Concentration that causes 50% inhibition of mammalian trehalase was determined in rat intestine
[20] = target: T1, Beta-galactosidase; assay: Concentration that causes 50% inhibition of mammalian cytosolic beta-galactosidase was determined in bovine liver NI is less than 50 % inhibition at 1000 uM; assay type: tissue-based
[21] = target: T3, Beta-galactosidase; assay: Concentration that causes 50% inhibition of mammalian lysosomal beta-galactosidase was determined in rat liverNI is less than 50 % inhibition at 1000 uM

Sequence of Lysosomal alpha-glucosidase (Q6P7A9 whole entry): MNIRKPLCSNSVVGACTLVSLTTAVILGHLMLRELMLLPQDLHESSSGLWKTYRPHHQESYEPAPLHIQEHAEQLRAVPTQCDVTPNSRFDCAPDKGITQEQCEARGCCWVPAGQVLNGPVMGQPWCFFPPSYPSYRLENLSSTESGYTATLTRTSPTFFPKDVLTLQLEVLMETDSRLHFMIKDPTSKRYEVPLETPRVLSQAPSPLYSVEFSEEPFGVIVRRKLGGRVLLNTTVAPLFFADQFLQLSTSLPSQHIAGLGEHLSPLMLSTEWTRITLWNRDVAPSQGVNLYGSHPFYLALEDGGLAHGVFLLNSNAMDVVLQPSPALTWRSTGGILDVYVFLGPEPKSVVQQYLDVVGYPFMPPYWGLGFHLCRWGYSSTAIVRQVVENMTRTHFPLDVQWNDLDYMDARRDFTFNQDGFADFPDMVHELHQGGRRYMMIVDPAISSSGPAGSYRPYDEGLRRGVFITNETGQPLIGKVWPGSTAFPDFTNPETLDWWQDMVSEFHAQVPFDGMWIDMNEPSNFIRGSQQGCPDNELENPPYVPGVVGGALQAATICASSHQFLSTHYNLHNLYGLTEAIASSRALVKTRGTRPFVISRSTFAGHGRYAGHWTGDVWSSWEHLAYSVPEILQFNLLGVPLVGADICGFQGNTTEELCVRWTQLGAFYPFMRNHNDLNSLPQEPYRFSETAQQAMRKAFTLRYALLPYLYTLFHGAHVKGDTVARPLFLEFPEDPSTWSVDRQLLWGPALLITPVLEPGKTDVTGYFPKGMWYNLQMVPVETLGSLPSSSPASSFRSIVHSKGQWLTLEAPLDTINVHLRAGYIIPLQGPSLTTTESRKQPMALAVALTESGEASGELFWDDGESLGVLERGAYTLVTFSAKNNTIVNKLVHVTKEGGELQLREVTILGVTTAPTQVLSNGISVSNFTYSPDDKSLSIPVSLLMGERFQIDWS
T4 sequence (Q9MYM4 whole entry): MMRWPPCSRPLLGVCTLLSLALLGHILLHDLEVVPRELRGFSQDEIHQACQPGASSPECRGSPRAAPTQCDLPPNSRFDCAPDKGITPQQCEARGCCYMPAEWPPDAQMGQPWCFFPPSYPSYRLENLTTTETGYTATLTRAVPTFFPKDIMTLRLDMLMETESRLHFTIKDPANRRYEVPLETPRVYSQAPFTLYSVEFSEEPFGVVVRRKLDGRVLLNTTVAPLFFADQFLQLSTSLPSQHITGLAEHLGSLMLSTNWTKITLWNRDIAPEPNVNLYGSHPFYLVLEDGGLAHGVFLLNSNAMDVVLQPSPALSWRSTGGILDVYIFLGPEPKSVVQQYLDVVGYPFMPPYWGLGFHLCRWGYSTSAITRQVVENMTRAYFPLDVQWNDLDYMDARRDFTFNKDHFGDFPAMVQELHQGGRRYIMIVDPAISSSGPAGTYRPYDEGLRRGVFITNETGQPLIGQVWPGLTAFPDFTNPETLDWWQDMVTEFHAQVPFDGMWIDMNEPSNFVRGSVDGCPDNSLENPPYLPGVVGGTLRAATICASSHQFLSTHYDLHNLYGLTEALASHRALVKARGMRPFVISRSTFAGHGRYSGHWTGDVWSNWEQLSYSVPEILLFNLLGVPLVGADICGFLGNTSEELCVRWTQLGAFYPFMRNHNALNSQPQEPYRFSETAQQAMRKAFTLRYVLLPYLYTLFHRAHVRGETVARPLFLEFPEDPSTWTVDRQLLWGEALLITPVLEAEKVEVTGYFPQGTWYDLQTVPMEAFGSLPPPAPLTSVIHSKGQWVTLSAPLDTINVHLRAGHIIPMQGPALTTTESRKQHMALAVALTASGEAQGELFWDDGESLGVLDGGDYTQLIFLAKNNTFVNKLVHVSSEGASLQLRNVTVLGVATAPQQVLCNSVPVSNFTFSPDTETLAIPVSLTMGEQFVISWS
Sequence of Lactase/phlorizin hydrolase (Q02401 868-1928 limits assumed): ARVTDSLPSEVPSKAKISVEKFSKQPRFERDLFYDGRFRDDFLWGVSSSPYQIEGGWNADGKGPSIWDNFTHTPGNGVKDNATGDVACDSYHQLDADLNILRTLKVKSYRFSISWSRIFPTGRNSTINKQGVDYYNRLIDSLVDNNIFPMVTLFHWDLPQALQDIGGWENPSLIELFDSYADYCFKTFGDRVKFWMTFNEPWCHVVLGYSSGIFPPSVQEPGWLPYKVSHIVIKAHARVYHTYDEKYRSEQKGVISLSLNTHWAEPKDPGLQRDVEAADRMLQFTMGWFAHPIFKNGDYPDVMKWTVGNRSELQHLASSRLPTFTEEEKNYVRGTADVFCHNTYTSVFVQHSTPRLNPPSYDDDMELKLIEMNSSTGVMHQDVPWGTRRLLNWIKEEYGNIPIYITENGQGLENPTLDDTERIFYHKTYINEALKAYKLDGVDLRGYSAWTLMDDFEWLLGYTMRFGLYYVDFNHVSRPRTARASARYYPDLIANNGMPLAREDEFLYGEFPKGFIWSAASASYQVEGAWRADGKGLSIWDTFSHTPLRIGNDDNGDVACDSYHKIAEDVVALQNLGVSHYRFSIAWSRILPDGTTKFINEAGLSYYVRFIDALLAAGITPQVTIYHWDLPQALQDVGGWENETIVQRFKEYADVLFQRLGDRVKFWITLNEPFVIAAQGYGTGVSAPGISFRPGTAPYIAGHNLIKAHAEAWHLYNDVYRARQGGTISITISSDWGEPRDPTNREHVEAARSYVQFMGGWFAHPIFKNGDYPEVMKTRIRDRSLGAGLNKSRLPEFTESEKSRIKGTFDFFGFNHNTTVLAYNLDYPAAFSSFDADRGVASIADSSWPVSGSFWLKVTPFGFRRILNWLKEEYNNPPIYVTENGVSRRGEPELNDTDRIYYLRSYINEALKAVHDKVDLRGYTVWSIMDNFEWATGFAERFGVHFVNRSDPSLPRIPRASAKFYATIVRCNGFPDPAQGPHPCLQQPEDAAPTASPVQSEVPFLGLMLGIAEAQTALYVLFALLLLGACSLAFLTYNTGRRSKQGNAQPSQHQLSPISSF

| IC50 [2] | IC50 [4] | IC50 [5] | IC50 [6] | IC50 [7] | IC50 [10] | Structure (SMILES) | other results |
| --- | --- | --- | --- | --- | --- | --- | --- |
| No inhibition | No inhibition | No inhibition | No inhibition | No inhibition | – | OC[C@H]1NCC[C@@H](O)[C@@H]1O [FAGOMINE] | IC50 [3]: 840 µM; IC50 [8]: 520 µM |
| No inhibition | No inhibition | No inhibition | No inhibition | No inhibition | No inhibition | OC[C@H]1NC[C@H](O)[C@@H](O)[C@@H]1O [DUVOGLUSTAT] | IC50 [12]: No inhibition |

Second part, the compound before the results:

| Structure (SMILES) | IC50 [2] | IC50 [4] | IC50 [5] | IC50 [6] | IC50 [7] | IC50 [10] | other results |
| --- | --- | --- | --- | --- | --- | --- | --- |
| OC[C@H]1NC[C@H](O)[C@@H](O)[C@@H]1O (stereo in doubt; 4) [DUVOGLUSTAT] | – | – | – | – | – | – | IC50 [1]: No inhibition |
| OC[C@H]1NCC[C@@H](O)[C@H]1O | No inhibition | No inhibition | – | No inhibition | No inhibition | No inhibition | IC50 [1]: No inhibition; IC50 [9]: No inhibition; IC50 [11]: No inhibition |
| OC[C@H]1NCC[C@H](O)[C@@H]1O | – | No inhibition | No inhibition | No inhibition | No inhibition | – | IC50 [12]: No inhibition; IC50 [13]: No inhibition; IC50 [14]: No inhibition; Ki [15]: 1.9 µM |
| OC[C@H]1NC[C@H](O)[C@@H](O)[C@@H]1O (stereo in doubt; 2) [DUVOGLUSTAT] | – | – | – | – | – | – | IC50 [16]: No inhibition; IC50 [14]: No inhibition; IC50 [17]: No inhibition |
| OC[C@H]1N[C@H](CO)[C@@H](O)[C@@H]1O | – | No inhibition | No inhibition | No inhibition | – | No inhibition | – |
| OC[C@H]1NC[C@H](O)[C@@H](O)[C@@H]1O (stereo in doubt; 1) [DUVOGLUSTAT] | – | – | – | – | – | – | IC50 [18]: No inhibition; IC50 [19]: 42 µM; IC50 [20]: No inhibition; IC50 [21]: No inhibition; IC50 [11]: No inhibition |
